Yeast lifespan up: yeast lifespan extension. S. cerevisiae growth with nicotinamide, OD615; deaD strain in restrictive glucose medium. inhibition of the nicotinamide effect, % at 10 µM. actives 0.68% (n = 130,000);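 active means inhibition above a set limit, placed 3 SD over the median of all compounds, cut at about 26% in these data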;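 further: 0% = nicotinamide-treated wells and 100% = cells grown without nicotinamide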
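System: DeaD-strain S. cerevisiae / Buffer or medium: CSMM-D, restrictive glucose (dextrose) synthetic minimal medium / Probe or stimulus: nicotinamide, 1.5 mM, co-present with compound / Compound: one concentration, 10 µM, DMSO 0.25% / Incubation: 48 h compound exposure at 30 °C, humidified / Technique: optical density (absorbance) at 615 nm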
Yeast growth inh: yeast BB579 growth reduction in restrictive medium; inhibition, % at 10 µM; S. cerevisiae BB579 growth, OD615, 48 h; actives 0.51% (n = 140,000);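 active means inhibition above a set limit, 3 SD over the mean compound inhibition, cut at about 44% in these data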
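System: DeaD yeast strain BB579; buffer or medium: CSMM-D dextrose restrictive medium; technique: OD at 615 nm; schedule: 4 h cell preincubation, 48 h compound exposure, 30 °C humidified; doses: single 10 µM dose; controls: amphotericin B 10 µg/mL, positive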
RAM inhibit: inhibitors of the yeast RAM network. S. cerevisiae dse1pr::URA3 reporter, 5-FOA growth OD615, 2 d; analog-sensitive cbk1-as2 kinase mutant strain. inhibition, % at 50 µM. actives 1.8% (n = 190,000). AID 868;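 active means inhibition above a set limit, 3 SD over mean compound inhibition, cut at about 8.4% in these data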;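 further: 0% = DMSO-only wells with no growth and 100% = 10 µM 1-NA-PP1 full growth; inhibition rescues growth on 5-FOA so higher OD means more RAM inhibition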
sdo1 growth: compounds rescuing growth of sdo1-depleted yeast, bone marrow failure model. S. cerevisiae sdo1-depleted JHY4D growth rescue, OD600 30 h; hits give high values; pdr5 snq2 efflux-pump mutant strain. z-score at 10 µM. actives 0.21% (n = 140,000);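 active means z-score above 3 at both the 24 hr and the 30 hr optical density reads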;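 further: z-score against mean and SD of all compound wells on the same plate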
The depositor's hits bear a star; · = no result given. Rows were chosen to be rich in hits. Some 2.7% of all compounds tested hit in one or more screens of this group.

SMILES	Yeast lifespan up	Yeast growth inh	RAM inhibit	sdo1 growth
CCOC(=O)C1=C(C)N(CCCCCC(=O)O)C(=O)NC1c1ccccc1Cl (stereo not given)	-0.1	-26.8	3.8	0.58
Cc1nn(-c2ccccc2)c2c1C(c1ccc(Cl)cc1)N(c1ccccc1)C(=O)N2 (stereo not given)	1.9	-11.8	2.8	-0.47
COc1ccc(N(CC(=O)Nc2ccc(C(N)=O)cc2)S(=O)(=O)c2ccc(C)c([N+](=O)[O-])c2)cc1	·	·	2.9	·
CSc1cccc(NC(=O)/C=C/c2cccc(Cl)c2)c1	-4.1	-47.8	9.1*	-1.79
Cc1sc2ncn(C(C)C(=O)OC3CCCCC3)c(=O)c2c1C (stereo not given)	27.3*	-40.2	0.1	0
CCn1c(=O)c(C(=O)NCc2ccc(OC)c(OC)c2)c(O)c2ccccc21	-3.6	-50.7	4.3	-1.48
COc1cc(NC2c3ccccc3C(=O)N2c2ccc(C)cn2)cc(OC)c1OC (stereo not given)	26.6*	-37.8	0.6	-0.85
CN(CCC#N)C(=O)COC(=O)c1cc(Cl)cc(Cl)c1N	·	·	0.5	·
CCCC[C@@H]1C[C@H]1[C@@H](NC(=O)c1cccs1)c1ccc(Cl)cc1	16.7	-31.3	9.8*	-0.39
COc1ccc(CNC(=O)CN(Cc2ccc(Cl)cc2)S(=O)(=O)c2ccccc2)cc1	5.7	-30.0	8.6*	-2.25
O=C(COc1ccc(Cl)cc1)NC1=NN(c2ccccc2)C(=O)C1	0.3	61.6*	-0.5	0.37
COc1cc(NS(=O)(=O)c2ccc(N/C=C(\C#N)c3nc4cc(Cl)ccc4o3)cc2)nc(OC)n1	2.9	-79.5	9.1*	-1.42
O=C(CSc1cc(Cl)ccc1Cl)NCC(=O)Nc1ccc(F)c(F)c1F	6.3	-66.2	9.4*	-0.51
O=S(=O)(c1ccc(F)c2ccccc12)N1CCCCC1	-20.2	-6.2	8.9*	-0.58
Cc1ccc(C)c(NNC(N)=S)c1	·	·	2.0	·
CC(=O)N1N=C(c2ccc(Cl)cc2)OC1(C)C	23.4	48.3*	0.5	1.98
Cc1ccc(-c2nc3ccccc3nc2Cl)cc1	·	·	8.4*	·
COc1ccc(CNC(=O)CS(=O)CC(=O)O)cc1OC (stereo not given)	·	·	0.1	·
COc1ccc(NS(=O)(=O)c2cc(NC(=O)Cn3cnc4c3c(=O)n(C)c(=O)n4C)ccc2C)cc1	·	·	2.3	·
CCCCC(=O)Nc1nnc(CCOC)s1	·	·	1.2	·
N/C(Cc1ccc(Cl)cc1)=N\OC(=O)C1CCCCC1	-12.8	99.8*	-3.2	-2.06
NC(=O)c1ccc(-n2c(CCC(=O)O)ccc2-c2cccs2)cc1	·	·	1.1	·
Cc1ccc(S(=O)(=O)Oc2ccccc2/C=N/NC(N)=S)cc1	11.2	-31.7	9.1*	0.42
Cn1c(-c2ccccc2)cc(=O)c2ccccc21	-14.9	-9.2	0.0	-0.47
O=C(NCCCN1CCOCC1)C(=O)N/N=C/c1ccc2c(c1)OCO2	·	·	-0.7	·
SMILES	Yeast lifespan up	Yeast growth inh	RAM inhibit	sdo1 growth
O=[N+]([O-])c1ccc(O)c2cccnc12	·	·	-0.7	·
Cc1ccccc1OCC(=O)OCC(=O)NCc1cccs1	0.8	-33.5	4.0	0.6
COc1cc(-c2nnc(COc3ccc4cc(Br)ccc4c3)o2)cc(OC)c1OC	-6.0	-58.0	3.0	-1.67
Cc1ccc(/C=N/Nc2ccnc3cc(Cl)ccc23)c(C)c1	-5.7	67.5*	3.5	-2.21
C=CCn1cnc2c(c1=O)c1nc3ccccc3nc1n2-c1ccc(C)cc1	-8.7	-23.0	3.4	-0.7
NS(=O)(=O)c1ccc(CCN=Cc2ccccc2O)cc1	-2.1	-7.0	0.0	0.07
N#Cc1nc(-c2cccc3ccccc23)oc1N1CCCCC1	-2.1	6.0	1.9	0.87
Cc1nc2c(c(-c3ccccc3)c1C#N)C(=O)c1ccccc1-2	-17.2	-35.5	3.9	-1.14
O=C(CSc1nccn1-c1ccccc1)c1ccc(Br)cc1	-8.0	-17.0	10.7*	-1.36
COc1ccc(-c2nnc(COc3ccc4ccccc4c3)o2)cc1OC	-6.8	-17.5	9.7*	-0.68
CN(C)/C=C(/C(=O)c1ccc(Cl)cc1Cl)S(=O)(=O)c1ccc(Cl)cc1	69.1*	-48.9	1.0	-0.72
CON/C=C(\C=Nc1ccc(Cl)cc1)c1ncc(C(F)(F)F)cc1Cl	7.1	-69.7	11.2*	-0.93
COC(=O)CN(c1ccc(OC)cc1)S(=O)(=O)c1ccc(OC)c(OC)c1	-3.8	-29.2	3.8	0.55

High-throughput results as filed in PubChem.
